This excerpt belongs to a sample that is enriched for hits.
T cruzi HTS: inhibitors of intracellular Trypanosoma cruzi, primary screen, cell-based, plate reader, single point, set 2 | actives 4.9% (n = 22,000) | activity score (inhibition), % at 5.01 µM | intracellular Trypanosoma cruzi in host cells; in the data active = activity score above about 55%;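 note: parasites and compound incubated about four days before reading; 0% = median of neutral control wells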
INS-1E ATP HTS: protection of INS-1E cells from cytokine death, primary screen, ATP luminescence, single point. INS-1E cytokine-induced death, 48 h; normalised: neutral wells 0, positive control 100. protection from cytokine-induced ATP loss, % at 10 µM. actives 0.1% (n = 20,000). AID 488910, 2010;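 active = mean replicate protection from cytokine-induced ATP loss at least 50% and at least 75% of replicates each reaching 50%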
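Test system: INS-1E rat cells | Quantity: 8000 cells per well | Medium: Phenol-red-free RPMI with 5% fetal bovine serum | Reagent: Cytokine cocktail of IFN-γ, TNF-α and IL-1β | Doses: One compound concentration, pin transfer | Timing: 48 h co-treatment, 10 min post-lysis read | Technique: Luminescent ATP assay (CellTiter-Glo)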
A1 apoptosis 2: A1 inhibitors via caspase activation, primary screen, cell-based, luminescence, HTS, two replicates | caspase activation, % (no concentration beside the values) | MEF A1-2A-BIM cells, caspase-Glo luminescence, 3 h; percent of clofoctol response, DMSO zero | 24,000 tested, under 10 active; in the data active = caspase activation above about 5.9%
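system = A1-2A-BIM-expressing MEF cells | quantity = 2500 MEF cells/well | dosing = 50 nL compound per well, pinned | schedule = overnight cell settling, then 3 h compound exposure, 37 °C | signal = luminescence from DEVD-luciferin Caspase-Glo reagent, 1:1 in 50 mM HEPES, 1 h RT | read-out = Caspase-3/7 activation, seen as rise in luminescence signal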
* marks the source's active call; other numbers are inactive results; . = no result given.

SMILES	T cruzi HTS	INS-1E ATP HTS	A1 apoptosis 2
C[C@@H]1CN([C@H](C)CO)C(=O)Cc2cc(NS(=O)(=O)c3ccccc3)ccc2O[C@@H]1CN(C)Cc1ccc(C(=O)Nc2ccccc2N)cc1	58*	1	0
C[C@H](CO)N1C[C@H](C)[C@@H](CN(C)Cc2ccc(-c3ccccc3)cc2)Oc2ccc(NC(=O)Nc3ccc(C(F)(F)F)cc3)cc2C1=O	23	-20	.
O=C(N/N=C/c1c(O)cc(O)cc1O)c1ccccn1	7	-8	-8
O=C(N/N=C/c1cc(Br)c(O)c(Br)c1)c1ccccc1O	-13	-57	.
NC(=O)COc1ccccc1/C=N/NC(=O)c1cccc(C(=O)NO)c1	-11	1	1
Cc1noc(C)c1S(=O)(=O)Nc1ccc2c(c1)C(=O)N([C@@H](C)CO)C[C@@H](C)[C@@H](CN(C)Cc1ccc(C(=O)Nc3ccccc3N)cc1)O2	54	-3	1
C[C@@H]1CN([C@@H](C)CO)C(=O)Cc2cc(NS(=O)(=O)c3ccc(Cl)cc3)ccc2O[C@@H]1CN(C)Cc1ccc(C(F)(F)F)cc1	58*	-20	0
C[C@H]1CN([C@@H](C)CO)C(=O)Cc2cc(NS(=O)(=O)c3cccs3)ccc2O[C@H]1CN(C)Cc1ccc(-c2ccccc2)cc1	57*	-35	.
COc1ccc(S(=O)(=O)Nc2ccc3c(c2)CC(=O)N([C@@H](C)CO)C[C@@H](C)[C@@H](CN(C)Cc2ccc4c(c2)OCO4)O3)cc1	4	-4	0
C[C@@H]1CN([C@@H](C)CO)C(=O)Cc2cc(NC(=O)Nc3ccc(C(F)(F)F)cc3)ccc2O[C@@H]1CN(C)S(=O)(=O)c1cccs1	73*	-20	1
O=C(CCCCCCC(=O)Nc1ccccc1O)N/N=C/c1cccnc1Cl	-6	11	.
O=C(N/N=C/c1ccccc1C(=O)O)c1ccccc1O	-15	-21	-13
C[C@@H]1CCCCO[C@H](CN(C)CC2CCCCC2)[C@@H](C)CN([C@H](C)CO)C(=O)c2cc(NC(=O)Nc3ccc4c(c3)OCO4)ccc2O1	79*	-14	.
O=C(O)CCCCCC(=O)N/N=C/c1cccnc1Br	-10	3	1
C[C@@H]1CN([C@@H](C)CO)C(=O)c2cc(NC(=O)Nc3ccc(C(F)(F)F)cc3)ccc2O[C@@H]1CN(C)Cc1ccc(Cl)c(Cl)c1	75*	-46	0
COCCOC(=O)N1C(=O)[C@@]2(c3ccccc31)[C@H](C(N)=O)[C@H]1C(=O)O[C@H](c3ccccc3)[C@H](c3ccccc3)N1[C@@H]2c1ccc(OCCO)cc1	.	.	-1
O=C(NO)c1cccc(C(=O)N/N=C/c2cccc(O)c2O)c1	1	-27	-6
O=C1C[C@@](C(=O)NCc2ccccc2)(c2ccc([N+](=O)[O-])cc2)[C@@H](c2ccc(CO)cc2)N1C1CCCCC1	.	.	0
COC(=O)CCCCCCC(=O)N/N=C/C[C@@H](C)CCC=C(C)C	0	-9	0
COc1ccc([Si](C)(C)[C@H]2[C@H](CCO)O[C@@]3(C(=O)N(Cc4ccccc4)c4ccc(NC(=O)[C@H](C)O)cc43)[C@@H]2C)cc1	.	.	0
Cc1ccccc1/C=N/NC(=O)CCCCCCC(=O)O	-12	-4	0
O=C(Nc1ccccc1)C1=C[C@H](c2ccc3c(c2)Cc2ccccc2-3)C[C@H](OCc2ccc(CO)cc2)O1	.	.	-2
O=C(CCCCC(=O)N/N=C/c1ccccc1[N+](=O)[O-])NO	12	14	-1
O=C(NO)c1ccc(C(=O)N/N=C/c2ccc[nH]2)cc1	-3	-4	.
C[C@H]1CN([C@@H](C)CO)C(=O)c2cccc(NC(=O)Nc3ccc(C(F)(F)F)cc3)c2O[C@@H]1CN(C)C(=O)Nc1ccc(F)cc1	3	8	0
SMILES	T cruzi HTS	INS-1E ATP HTS	A1 apoptosis 2
C[C@H]1CN([C@@H](C)CO)C(=O)c2cccc(NC(=O)CCCCCC(=O)Nc3ccccc3N)c2O[C@@H]1CN(C)S(=O)(=O)c1ccc(Cl)cc1	35	2	0
C[C@H]1CN([C@@H](C)CO)C(=O)Cc2cc(NC(=O)Cc3ccccc3)ccc2O[C@@H]1CN(C)Cc1ccc2c(c1)OCO2	57*	-4	1
Cc1ccsc1/C=N\NC(=O)CCCCCC(=O)NO	3	118*	.
COc1ccc(S(=O)(=O)Nc2ccc3c(c2)C(=O)N([C@@H](C)CO)C[C@H](C)[C@@H](CN(C)Cc2ccc(Cl)c(Cl)c2)OCCCC[C@@H](C)O3)cc1	.	.	0
Cc1ccc(O)c(/C=N/NC(=O)CCCCCCC(=O)Nc2ccccc2O)c1	.	.	-1
COCCOC(=O)N1C(=O)[C@@]2(c3cc(C#CC4(O)CCCCCC4)ccc31)[C@H](C(N)=O)[C@H]1C(=O)O[C@H](c3ccccc3)[C@H](c3ccccc3)N1[C@@H]2c1ccc(OCCO)cc1	.	.	-1
C[C@H]1CN([C@@H](C)CO)C(=O)c2cc(NS(=O)(=O)c3cccs3)ccc2O[C@@H]1CN(C)Cc1ccc(Cl)c(Cl)c1	57*	-9	.
C[C@@H]1CN([C@H](C)CO)C(=O)Cc2cc(NC(=O)Cc3ccccc3)ccc2O[C@@H]1CN(C)Cc1ccc(Cl)c(Cl)c1	76*	-75	-1
NC(=O)COc1ccccc1/C=N/NC(=O)CCCCCCC(=O)Nc1ccccc1O	-14	1	0
O=C(CCCCC(=O)N/N=C/c1ccc(C(=O)O)cc1)NO	-12	9	-2
C[C@@H]1CCCCO[C@@H](CN(C)Cc2ccc(Cl)c(Cl)c2)[C@@H](C)CN([C@H](C)CO)C(=O)c2cc(NC(=O)NC3CCCCC3)ccc2O1	66*	-16	1
C[C@H](CO)N1C[C@H](C)[C@@H](CN(C)Cc2ccc(Cl)c(Cl)c2)Oc2ccc(NS(=O)(=O)c3ccc(Cl)cc3)cc2CC1=O	.	.	0
C[C@H]1CN([C@@H](C)CO)C(=O)Cc2cc(NC(=O)NC3CCCCC3)ccc2O[C@@H]1CN(C)Cc1ccc(C(=O)Nc2ccccc2N)cc1	.	.	-1
C[C@@H]1CCCCO[C@@H](CN(C)C(=O)Nc2ccc(C(F)(F)F)cc2)[C@@H](C)CN([C@H](C)CO)C(=O)c2cc(NC(=O)Nc3ccccc3)ccc2O1	64*	-6	0
C[C@@H]1CN([C@H](C)CO)C(=O)c2cccc(NC(=O)Nc3ccc(C(F)(F)F)cc3)c2O[C@@H]1CN(C)Cc1ccc(Cl)c(Cl)c1	85*	-64	-1
COc1cc(/C=N/NC(=O)c2ccccc2O)ccc1O	-18	-31	.
C[C@H]1CN([C@@H](C)CO)C(=O)Cc2cc(NC(=O)Nc3ccc(C(F)(F)F)cc3)ccc2O[C@H]1CN(C)Cc1ccc(C(F)(F)F)cc1	82*	-90	.
C[C@H](CO)N1C[C@H](C)[C@H](CN(C)S(=O)(=O)c2cccc(F)c2)Oc2ncc(Br)cc2C1=O	20	.	.
O=C(CCCCCCC(=O)Nc1ccccc1O)N/N=C/C1=CCCCC1	-7	0	-2
O=C(O)CCCCCC(=O)N/N=C/c1ccoc1	-8	-3	0
Cc1noc(C)c1NC(=O)Nc1cccc2c1O[C@H](CN(C)Cc1ccncc1)[C@H](C)CN([C@H](C)CO)C2=O	17	18	-1
